Source: ChEMBL document CHEMBL1909579, “New bioactive macrocyclic diterpenoids from Jatropha multifida” (Bioorg Med Chem Lett, 2011)
≈ marks a conversion by molar mass, not a printed value.

Assays:
Staphylococcus aureus [1] = experiment: Antimicrobial activity against Staphylococcus aureus MLS16 MTCC 96 by microtiter broth dilution method; assay type: functional; conditions: MLS16 MTCC 2940, in the assay text read “MTCC 2940” for “MTCC 96”
Summary of the method: (§1)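 MIC determined by microtiter broth dilution, with neomycin as the reference control; each organism's value derived from four individual observations.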

Staphylococcus aureus [2] = experiment: Antimicrobial activity against Staphylococcus aureus MTCC 96 by microtiter broth dilution method; assay type: functional; summary of the method: as §1
MCF7 = experiment: Cytotoxicity against human MCF7 cells by MTT assay; assay type: functional, cell-based
Summary of the method: (§2)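 MTT assay following Mosmann's method. Each IC50 was derived from four individual observations for each cell line.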

[3] = Cytotoxicity against human MDA231 cells by MTT assay; assay type: functional, cell-based; conditions: MDA-MB-231
Summary of the method: (§3)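 MTT read-out following Mosmann's method; IC50 for each cell line derived from four individual observations.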

HeLa = experiment: Cytotoxicity against human HeLa cells by MTT assay; assay type: functional, cell-based; summary of the method: as §3
[4] = Cytotoxicity against mouse Neuro2a cells by MTT assay; assay type: functional, cell-based; conditions: N2a; summary of the method: as §2
A549 = experiment: Cytotoxicity against human A549 cells by MTT assay; assay type: functional, cell-based; summary of the method: as §3
Bacillus subtilis = experiment: Antimicrobial activity against Bacillus subtilis MTCC 121 by microtiter broth dilution method; assay type: functional; summary of the method: as §1
Escherichia coli = experiment: Antimicrobial activity against Escherichia coli MTCC 739 by microtiter broth dilution method; assay type: functional; summary of the method: as §1
Raoultella planticola = experiment: Antimicrobial activity against Klebsiella planticola MTCC 530 by microtiter broth dilution method; assay type: functional; summary of the method: as §1
Pseudomonas aeruginosa = experiment: Antimicrobial activity against Pseudomonas aeruginosa MTCC 2453 by microtiter broth dilution method; assay type: functional; summary of the method: as §1

SMILES	MIC (Staphylococcus aureus [1])	MIC (Staphylococcus aureus [2])	IC50 (MCF7)	IC50 [3]	IC50 (HeLa)	IC50 [4]	IC50 (A549)	MIC (Bacillus subtilis)	MIC (Escherichia coli)	MIC (Raoultella planticola)	MIC (Pseudomonas aeruginosa)
CC1=C[C@@]2(O)C(=O)[C@@H](C)C[C@@H]3[C@H](CC[C@](C)(O)/C=C/2[C@@H]1O)C3(C)C [MULTIFIDENOL]	4.68 µg/mL (≈ 14 µM)	4.68 µg/mL (≈ 14 µM)	8.57 µM	5.39 µM	7.56 µM	5.6 µM	12.5 µM				
COc1cccc2c1C(=O)c1c(O)c3c(c(O)c1C2=O)C[C@@](O)(C(=O)CO)C[C@@H]3O[C@H]1C[C@H](N)[C@H](O)[C@H](C)O1 [DOXORUBICIN]				< 1 µM	< 1 µM						
C[C@H]1C[C@@H]2[C@H](CC[C@](C)(O)/C=C3\[C@H](O)[C@@H](C)C[C@@]3(O)C1=O)C2(C)C [MULTIFIDANOL]	18.8 µg/mL (≈ 55.7 µM)	18.8 µg/mL (≈ 55.7 µM)	6.39 µM	7.04 µM	15.4 µM	6.35 µM	6.27 µM	4.68 µg/mL (≈ 13.9 µM)	4.68 µg/mL (≈ 13.9 µM)	9.37 µg/mL (≈ 27.8 µM)	9.37 µg/mL (≈ 27.8 µM)
